Data set [1] can be described thus: Cytotoxicity against HEK293 cells assessed as cell growth inhibition measured after 72 hrs by resazurin dye based fluorescence assay relative to IC50. It is filed as toxicity. Conditions: human. In a few lines:
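HEK293 cells grown in DMEM with 10% FBS and exposed to compound for 72 h at 37 °C, 5% CO2. Medium was then replaced with 44 μM resazurin, incubated 5–6 h more, and fluorescence read at 530/595 nm. Top concentration 80 μM. Curves were duplicate, 11-point dose response.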

Data set [2] in a line: Selectivity index, ratio of IC50 for HEK293 cells to IC50 for antiplasmodial activity against ring stage chloroquine-sensitive Plasmodium falciparum 3D7. It is filed as toxicity, cell-based. To be noted: human, read-out: Ratio IC50. The method in brief: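 SI is HEK293 IC50 divided by P. falciparum 3D7 IC50. Parasites were sorbitol-synchronized twice, and rings were exposed 72 h at 37 °C (90% N2, 5% CO2, 5% O2), then DAPI-stained and imaged confocally. […] Where no accurate HEK293 IC50 was obtained, a relative IC50 or the top concentration was used and SI reported as a bound.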

Data set [3] deals with DNA. In words: Binding affinity to 5'-CGCATATATGCG-3' DNA (unknown origin) assessed as bound as dimer [DS + 2 M] in charge states 5- and 4- at 100 uM by native mass spectrometry. The class given is nucleic-acid assay. The method in brief:
(§1)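 Final sample: 9 μM DNA, 100 μM KCl, 100 μM S-MGB, 1% DMSO in 150 mM ammonium acetate pH 7. DNA with 1% DMSO and no ligand served as control. Sprayed in negative mode at 1.0–1.2 kV. Free, monomer- and dimer-bound DS species were read by charge state.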

The test system of data set [4] is DNA. In words: Binding affinity to 5'-CGCATATATGCG-3' DNA (unknown origin) assessed as bound as monomer [DS + 1 M] in charge states 5- at 100 uM by native mass spectrometry. The class given is nucleic-acid assay. The method in brief: as §1
Data set [5] in a line: Selectivity ratio of IC50 for antiplasmodial activity against ring stage chloroquine-resistant Plasmodium falciparum Dd2 to IC50 for antiplasmodial activity against ring stage chloroquine-sensitive Plasmodium falciparum 3D7. The class given is functional. In a few lines: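 Ring-stage P. falciparum Dd2 and 3D7, twice sorbitol-synchronised, in RPMI-1640 with 25 mM HEPES, 5% human AB serum, Albumax II, hypoxanthine. Exposed 72 h at 37 °C (90% N2/5% CO2/5% O2), 11-point dose response. DAPI stain, confocal imaging, % inhibition against in-plate controls, four-parameter IC50. Two independent duplicate runs. Ratio is Dd2 IC50/3D7 IC50.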

In data set [6] the test system is DNA. In words: Binding affinity to 5'-CGCATATATGCG-3' DNA (unknown origin) assessed as appearance of small m/z peak corresponding to free ds DNA oligo at 100 uM by native mass spectrometry. The class given is nucleic-acid assay. In a few lines: as §1

Activity calls are given as the source filed them. No cut-off for these calls is given here.

A word on the IC50: it is the concentration needed to halve the response being measured. For `COc1cccc(/C=C/c2ccc(C(=O)Nc3cc(C(=O)Nc4cc(C(=O)NCCN(C)C)n(C)c4)n(C)c3)cc2)c1`, the IC50 at 72 h in data set [1] turned out to be 20 µM.
On the same count and under the same terms, to `CN(C)CCCNC(=O)c1cc(NC(=O)c2cc(NC(=O)c3cc(NC(=N)c4cc5ccccc5cn4)cn3C)cn2C)cn1C` belongs 21 µM.
Regarding `COc1cccc(/C=C/c2ccc(C(=O)Nc3cc(C(=O)Nc4cc(C(=O)NCCCN(C)C)n(C)c4)n(C)c3)cc2)c1`, the selectivity ratio in data set [2] was above 195. The IC50 at 72 h in data set [1] was determined as 35 µM.
In the case of `CC(C)CCn1cc(NC(=O)c2cc(NC(=O)c3cc(NC(=N)c4cc5ccccc5cn4)cn3C)cn2C)cc1C(=O)NCCCN(C)C`, the IC50 at 72 h in data set [1] was determined as 40 µM.
Same read-out and setting: to `Cn1cc(NC(=O)c2cc(NC(=O)c3ccc(NC(=O)c4cccc(F)c4)cc3)cn2C)cc1C(=O)NCCC(=N)N` belongs 40 µM; to `Cn1cc(NC(=O)c2cc(NC(=O)c3ccc(/C=C/C(=O)Nc4ccccc4O)cc3)cn2C)cc1C(=O)NCCC(=N)N`, 40 µM.
`Cn1cc(NC(=O)c2cc(NC(=O)c3ccc(/C=C/c4ccncc4)cc3)cn2C)cc1C(=O)NCCC(=N)N`: the result in the data set with DNA [3] was Active. Further, in data set [2], the selectivity ratio is above 613. Also, the result in the data set with DNA [4] was inactive. For the same compound, in data set [1], the IC50 at 72 h is 40 µM.
Consider `CC(C)CCc1sc(NC(=O)c2cc(NC(=O)c3cc(NC(=O)c4cccc(F)c4)cn3C)cn2C)nc1C(=O)NCCCN(C)C`, for which the IC50 at 72 h in data set [1] is 40 µM.
On the same count and under the same terms, under `Cn1cc(NC(=O)c2cc(NC(=O)c3ccc(/C=C/c4ccc(C(F)(F)F)cc4)cc3)cn2C)cc1C(=O)NCCN1CCOCC1` stands 40 µM.
`CCc1nc(N)nc(N)c1-c1ccc(Cl)cc1` [PYRIMETHAMINE]: in data set [5], the “Ratio IC50” value was above 29740.
Take `Cn1cc(NC(=O)c2cc(NC(=O)c3ccc(/C=C/c4ccc5ccccc5c4)cc3)cn2C)cc1C(=O)NCCC(=N)N`: the outcome with DNA [6], in the data set on DNA [3] and in the data set with DNA [4] was Active. The selectivity ratio in data set [2] is above 265. In addition, the IC50 at 72 h in data set [1] turned out to be 80 µM.
Regarding `Cn1cc(NC(=O)c2cc(NC(=O)c3ccc(/C=C/c4ccc5nsnc5c4)cc3)cn2C)cc1C(=O)NCCN1CCOCC1`, the IC50 at 72 h in data set [1] came to 11 µM.
`COc1ccc(/C=C/c2ccc(C(=O)Nc3cc(C(=O)Nc4cc(C(=O)NCCC(=N)N)n(C)c4)n(C)c3)cc2)cc1.O=C(O)C(F)(F)F`: the “Ratio IC50” value in data set [5] turned out to be 1.4. Besides, the IC50 at 72 h in data set [1] was determined as 40 µM.
Turning to `Cn1cc(NC(=O)c2cc(NC(=O)c3ccc(/C=C/c4ccc(F)cc4)cc3)cn2C)cc1C(=O)NCCC(=N)N`, the IC50 at 72 h in data set [1] came to 40 µM.
Same read-out and setting: to `Cn1cc(NC(=O)c2cc(NC(=O)c3ccc(/C=C/c4cccc(F)c4)cc3)cn2C)cc1C(=O)NCCC(=N)N` belongs 40 µM.
Turning to `COc1cccc(/C=C/c2ccc(C(=O)Nc3cc(C(=O)Nc4cc(C(=O)NCCC(=N)N)n(C)c4)n(C)c3)cn2)c1`, the outcome with DNA [3] was Active. In addition, the selectivity ratio in data set [2] is above 336. The result in the data set on DNA [4] was inactive. Moreover, the IC50 at 72 h in data set [1] was 45 µM.
With `Cn1cc(NC(=O)c2cc(NC(=O)c3ccc(NC(=O)c4ccc(F)cc4)cc3)cn2C)cc1C(=O)NCCC(=N)N`, the IC50 at 72 h in data set [1] worked out at 35 µM.

For the origin of these results see ChEMBL document CHEMBL6114936, “S-MGBs bearing amidine tail groups are potent, selective antiplasmodial agents” (RSC Med Chem, 2025).
